Consider 2 compounds from ChEMBL document CHEMBL4312005, “Optimization of pyrrolizine-based Schiff bases with 4-thiazolidinone motif: Design, synthesis and investigation of cytotoxicity and anti-inflammatory potency” (Eur J Med Chem, 2020).

SMILES strings stand for the structures.

For data set [1], the system named is MCF7. The experiment in a line: Antiproliferative activity against human MCF7 cells assessed as cell viability at 5 uM incubated for 48 hrs by MTT assay (reference value: 100 %). The following applies: MCF7, 48 h, read-out: Activity. In kind it is functional. The essentials:
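Preliminary single-dose screen by MTT assay. MCF-7 cells grown in DMEM/10% FBS were exposed to 5 μM compound for 48 h, and growth% was determined. Values are mean ± S.D., n = 6.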

Data set [2] can be described thus: Selectivity index, ratio of IC50 for cytotoxicity against human MRC5 cells to IC50 for antiproliferative activity against human MCF7 cells. The settings on record: MRC5 cells versus MCF7 cells.
The nature of data set [3]: Selectivity index, ratio of IC50 for cytotoxicity against human MRC5 cells to IC50 for antiproliferative activity against human A2780 cells. The settings on record: MRC5 cells versus A2780 cells.
Data set [4] is described as follows: Selectivity index, ratio of IC50 for cytotoxicity against human MRC5 cells to IC50 for antiproliferative activity against human HT-29 cells. The settings on record: MRC5 cells versus HT-29 cells.
The test system of data set [5] is Rattus norvegicus. Description: Antiinflammatory activity against albino rats assessed as inhibition of carrageenan-induced paw edema at 0.5 mmol, po measured after 2 hrs relative to control. The data set is classed as functional. In short, it runs like this:
(§1)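 Carrageenan rat paw edema (Winter method) in male and female adult albino rats (100-140 g). […] Swelling inhibition expressed as % of control at 2-4 h after carrageenan injection.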
On the technique in general: In the carrageenan paw model, swelling and tenderness develop within hours.

Data set [6] concerns Rattus norvegicus. Description: Antiinflammatory activity against albino rats assessed as inhibition of carrageenan-induced paw edema at 0.5 mmol, po measured after 4 hrs relative to control. The data set is classed as functional. In short, it runs like this:
as §1

Data set [7] deals with MCF7. The experiment in a line: Cell cycle arrest in human MCF7 cells assessed as subG1 accumulation at 1 uM incubated for 24 hrs by propidium iodide based flow cytometry (reference value: 0.6 to 3 %). In kind it is functional.
Data set [8] deals with MCF7. The experiment in a line: Cell cycle arrest in human MCF7 cells assessed as subG1 accumulation at 5 uM incubated for 24 hrs by propidium iodide based flow cytometry (reference value: 0.6 to 3 %). The data set is classed as functional.
Data set [9] concerns MCF7. Description: Cell cycle arrest in human MCF7 cells assessed as subG1 accumulation at 10 uM incubated for 24 hrs by propidium iodide based flow cytometry (reference value: 0.6 to 3 %). In kind it is functional. A general note: In flow cytometry, cells or beads pass a laser one at a time.
In data set [10] the test system is MCF7. The experiment in a line: Cell cycle arrest in human MCF7 cells assessed as G1 accumulation at 1 uM incubated for 24 hrs by propidium iodide based flow cytometry (reference value: 49.6 to 55.1 %). In kind it is functional.
The test system of data set [11] is MCF7. Description: Cell cycle arrest in human MCF7 cells assessed as G1 accumulation at 5 uM incubated for 24 hrs by propidium iodide based flow cytometry (reference value: 49.6 to 55.1 %). In kind it is functional.
The subject of data set [12] is MCF7. Description: Cell cycle arrest in human MCF7 cells assessed as G1 accumulation at 10 uM incubated for 24 hrs by propidium iodide based flow cytometry (reference value: 49.6 to 55.1 %). In kind it is functional.
In data set [13] the test system is MCF7. The experiment in a line: Cell cycle arrest in human MCF7 cells assessed as S phase accumulation at 1 uM incubated for 24 hrs by propidium iodide based flow cytometry (reference value: 17.3 to 28.5 %). The data set is classed as functional.
Data set [14] concerns MCF7. Description: Cell cycle arrest in human MCF7 cells assessed as S phase accumulation at 10 uM incubated for 24 hrs by propidium iodide based flow cytometry (reference value: 17.3 to 28.5 %). The data set is classed as functional.
In data set [15] the test system is MCF7. The experiment in a line: Cell cycle arrest in human MCF7 cells assessed as G2/M phase accumulation at 1 uM incubated for 24 hrs by propidium iodide based flow cytometry (reference value: 17.2 to 26.8 %). In kind it is functional.
Data set [16] deals with MCF7. The experiment in a line: Cell cycle arrest in human MCF7 cells assessed as G2/M phase accumulation at 5 uM incubated for 24 hrs by propidium iodide based flow cytometry (reference value: 17.2 to 26.8 %). In kind it is functional.
The subject of data set [17] is MCF7. The experiment in a line: Cell cycle arrest in human MCF7 cells assessed as G2/M phase accumulation at 10 uM incubated for 24 hrs by propidium iodide based flow cytometry (reference value: 17.2 to 26.8 %). In kind it is functional.
Data set [18] has as its system MCF7. The experiment in a line: Induction of apoptosis in human MCF7 cells assessed as viable cells at 1 uM incubated for 24 hrs by annexin V FITC and propidium iodide staining based flow cytometry (reference value: 76 to 95.9 %). In kind it is functional. The following applies: MCF7, 24 h, read-out: Activity.
In data set [19] the test system is MCF7. Description: Induction of apoptosis in human MCF7 cells assessed as viable cells at 10 uM incubated for 24 hrs by annexin V FITC and propidium iodide staining based flow cytometry (reference value: 76 to 95.9 %). In kind it is functional. The settings on record: MCF7, 24 h, read-out: Activity.
The subject of data set [20] is MCF7. The experiment in a line: Induction of apoptosis in human MCF7 cells assessed as early apoptotic cells at 1 uM incubated for 24 hrs by annexin V FITC and propidium iodide staining based flow cytometry (reference value: 0 to 9 %). The data set is classed as functional.
Data set [21] has as its system MCF7. Description: Induction of apoptosis in human MCF7 cells assessed as early apoptotic cells at 5 uM incubated for 24 hrs by annexin V FITC and propidium iodide staining based flow cytometry (reference value: 0 to 9 %). The data set is classed as functional.
In data set [22] the test system is MCF7. The experiment in a line: Induction of apoptosis in human MCF7 cells assessed as early apoptotic cells at 10 uM incubated for 24 hrs by annexin V FITC and propidium iodide staining based flow cytometry (reference value: 0 to 9 %). The data set is classed as functional.
Data set [23] has as its system MCF7. The experiment in a line: Induction of apoptosis in human MCF7 cells assessed as late apoptotic cells at 1 uM incubated for 24 hrs by annexin V FITC and propidium iodide staining based flow cytometry (reference value: 0 to 2.5 %). In kind it is functional.
Data set [24] relates to MCF7. The experiment in a line: Induction of apoptosis in human MCF7 cells assessed as late apoptotic cells at 10 uM incubated for 24 hrs by annexin V FITC and propidium iodide staining based flow cytometry (reference value: 0 to 2.5 %). In kind it is functional.
The subject of data set [25] is MCF7. Description: Induction of apoptosis in human MCF7 cells assessed as necrotic cells at 1 uM incubated for 24 hrs by annexin V FITC and propidium iodide staining based flow cytometry (reference value: 4.1 to […]). The data set is classed as functional.
Data set [26] relates to MCF7. The experiment in a line: Induction of apoptosis in human MCF7 cells incubated for 24 hrs by annexin V FITC and propidium iodide staining based flow cytometry. In kind it is functional, cell-based.

With `CC(C)C/C=N/c1c(C#N)c2n(c1C(=O)Nc1ccc(Br)cc1)CCC2`, the viability at 5 µM in the data set on MCF7 [1] amounted to 56%. Further, the selectivity ratio in [2], in [3] and in [4] was 39 to 258 throughout. In addition, the “inhibition (INH)” value in the data set on Rattus norvegicus [5] was determined as 18.13%; in the data set with Rattus norvegicus [6] it was 30.82%. Also, the Activity is 1% in the data set with MCF7 [7]; 0.9% in the data set with MCF7 [8]; 0.7% in the data set with MCF7 [9]; 30.8% in the data set with MCF7 [10]; 30.2% in the data set on MCF7 [11]; 29.6% in the data set on MCF7 [12]. Also, the Activity in the data set on MCF7 [13] amounted to 55.6%; in the data set on MCF7 [14], 55.2%; with MCF7 [15] it was 12.4%; in the data set on MCF7 [16] it was 14.4%; in the data set with MCF7 [17], 15.1%; in the data set with MCF7 [20], 13.3%. The Activity in the data set with MCF7 [21] was 16.5%; in the data set on MCF7 [22], 15.6%; in the data set with MCF7 [23], 10.5%; with MCF7 [24], 12.2%; in the data set with MCF7 [25] it was 20.8%. The viability at 1 µM in the data set on MCF7 [18] was 55.4%. In addition, the viability at 10 µM with MCF7 [19] was 57.6%.

Take `CCC1SCC(=O)N1c1c(C#N)c2n(c1C(=O)Nc1ccccc1)CCC2` (configuration not stated): the selectivity ratio in data set [2] and in [3] was 3 to 15 each time. Moreover, the Activity in the data set with MCF7 [7] came to 2.4%; in the data set on MCF7 [8], 2.4%; in the data set with MCF7 [9], 8.9%; with MCF7 [10] it was 56.4%; with MCF7 [11], 59.4%; in the data set with MCF7 [12], 59.1%. Also, the Activity is 20.6% in the data set on MCF7 [13]; 14.2% in the data set with MCF7 [14]; 15.6% in the data set with MCF7 [15]; 15.8% in the data set with MCF7 [16]; 14.1% in the data set on MCF7 [17]; 11.5% in the data set on MCF7 [20]. Also, the Activity with MCF7 [21] was 14.3%; in the data set with MCF7 [22], 19.5%; in the data set on MCF7 [23] it was 7.5%; with MCF7 [24], 10.3%; with MCF7 [25] it was 1%; with MCF7 [26], “Dose-dependent effect”. Also, the viability at 1 µM in the data set on MCF7 [18] was determined as 80.1%. In addition, the viability at 10 µM in the data set on MCF7 [19] turned out to be 66.6%.
